Data from ChEMBL document CHEMBL4715736, “Identification of anticancer agents based on the thieno[2,3-b]pyridine and 1H-pyrazole molecular scaffolds” (2016).

system: SF-539; assay: Growth inhibition of human SF-539 cells assessed as cell growth at 100 uM incubated for 48 hrs by sulforhodamine B assay relative to control; type: functional; conditions: read-out: Activity

Q: Which growth at 100 µM does the source give for `CCc1cccc(C)c1NC(=O)c1sc2nc3c(cc2c1N)C(=O)CCC3` here?
A: Its growth at 100 µM is 2%.

system: MDA-MB-231; assay: Growth inhibition of human MDA-MB-231 cells assessed as cell growth at 100 uM incubated for 48 hrs by sulforhodamine B assay relative to control; type: functional; conditions: read-out: Activity

Q: `CCc1cccc(C)c1NC(=O)c1sc2nc3c(cc2c1N)C(=O)CCC3` was tested. Which growth at 100 µM did it give?
A: Its growth at 100 µM is 24%.

system: UO-31; assay: Growth inhibition of human UO-31 cells assessed as cell growth at 100 uM incubated for 48 hrs by sulforhodamine B assay relative to control; type: functional; conditions: read-out: Activity

Q: `CCc1cccc(C)c1NC(=O)c1sc2nc3c(cc2c1N)C(=O)CCC3` was tested. Which growth at 100 µM did it give?
A: Its growth at 100 µM is 12%.

system: MDA-MB-468; assay: Growth inhibition of human MDA-MB-468 cells assessed as cell growth at 0.1 uM incubated for 48 hrs by sulforhodamine B assay relative to control; type: functional; conditions: read-out: Activity

Q: Which growth at 0.1 µM does the source give for `CCc1cccc(C)c1NC(=O)c1sc2nc3c(cc2c1N)C(=O)CCC3` here?
A: The growth at 0.1 µM was 91%.

system: A498; assay: Growth inhibition of human A498 cells incubated for 48 hrs by sulforhodamine B assay; type: functional; conditions: not given
How it was run: (§1)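 NCI Developmental Therapeutics Program NCI60 panel. Compounds that were active in the 10 µM one-dose screen went on to dose–response testing. Growth at each concentration is expressed relative to untreated control (100%). GI50 (concentration giving 50% of maximal inhibition of proliferation) and TGI (concentration giving total growth inhibition) were derived from the curves.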

Q: With `CCc1cccc(C)c1NC(=O)c1sc2nc3c(cc2c1N)C(=O)CCC3` as the compound, how does the GI50 read?
A: Its GI50 is 178 nM.

Q: And the TGI?
A: The TGI was 665 nM.

same assay, conditions: read-out: LC50 (the source's name)

Q: `CCc1cccc(C)c1NC(=O)c1sc2nc3c(cc2c1N)C(=O)CCC3` was tested. Which CC50 did it give?
A: Its CC50 is over 100 µM.

system: A549; assay: Growth inhibition of human A549/ATCC cells assessed as cell growth at 100 uM incubated for 48 hrs by sulforhodamine B assay relative to control; type: functional; conditions: read-out: Activity; how it was run: as §1

Q: Which growth at 100 µM does the source give for `CCc1cccc(C)c1NC(=O)c1sc2nc3c(cc2c1N)C(=O)CCC3` here?
A: The growth at 100 µM was 6%.

system: SF-268; assay: Growth inhibition of human SF-268 cells assessed as cell growth at 100 uM incubated for 48 hrs by sulforhodamine B assay relative to control; type: functional; conditions: read-out: Activity

Q: `CCc1cccc(C)c1NC(=O)c1sc2nc3c(cc2c1N)C(=O)CCC3` was tested. Which growth at 100 µM did it give?
A: Its growth at 100 µM is 5%.

system: SW-620; assay: Growth inhibition of human SW-620 cells incubated for 48 hrs by sulforhodamine B assay; type: functional; conditions: not given
How it was run: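 NCI DTP 60-line human tumour panel. Dose-response curves were run only for ligands active in the initial 10 µM screen. GI50 (concentration giving 50% of maximal inhibition of proliferation) and TGI (concentration giving total growth inhibition) were derived from these curves.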

Q: How did the GI50 turn out when `CCc1cccc(C)c1NC(=O)c1sc2nc3c(cc2c1N)C(=O)CCC3` was run?
A: Its GI50 is 359 nM.

Q: What about the LC50 (concentration killing 50% of cells) of the same compound?
A: Its LC50 (concentration killing 50% of cells) is over 100 µM.

Q: And the TGI?
A: The TGI was over 100 µM.

system: K562; assay: Growth inhibition of human K562 cells assessed as cell growth at 100 uM incubated for 48 hrs by sulforhodamine B assay relative to control; type: functional; conditions: read-out: Activity

Q: For `CCc1cccc(C)c1NC(=O)c1sc2nc3c(cc2c1N)C(=O)CCC3`, which growth at 100 µM is on record?
A: The growth at 100 µM was -52%.

system: CCRF-CEM; assay: Growth inhibition of human CCRF-CEM cells incubated for 48 hrs by sulforhodamine B assay; type: functional; conditions: not given; how it was run: as §1

Q: For `CCc1cccc(C)c1NC(=O)c1sc2nc3c(cc2c1N)C(=O)CCC3`, which GI50 is on record?
A: The GI50 was 346 nM.

Q: And the LC50?
A: Its LC50 is over 100 µM.

Q: What about the TGI of the same compound?
A: The TGI was at least 100 µM.

system: HCC 2998; assay: Growth inhibition of human HCC 2998 cells assessed as cell growth at 1 uM incubated for 48 hrs by sulforhodamine B assay relative to control; type: functional; conditions: read-out: Activity; how it was run: as §1

Q: Which growth at 1 µM does the source give for `CCc1cccc(C)c1NC(=O)c1sc2nc3c(cc2c1N)C(=O)CCC3` here?
A: The growth at 1 µM was 55%.

system: UACC-62; assay: Growth inhibition of human UACC-62 cells assessed as cell growth at 1 uM incubated for 48 hrs by sulforhodamine B assay relative to control; type: functional; conditions: read-out: Activity

Q: How did the growth at 1 µM turn out when `CCc1cccc(C)c1NC(=O)c1sc2nc3c(cc2c1N)C(=O)CCC3` was run?
A: Its growth at 1 µM is 37%.

system: SNB-75; assay: Growth inhibition of human SNB-75 cells assessed as cell growth at 0.01 uM incubated for 48 hrs by sulforhodamine B assay relative to control; type: functional; conditions: read-out: Activity

Q: With `CCc1cccc(C)c1NC(=O)c1sc2nc3c(cc2c1N)C(=O)CCC3` as the compound, how does the growth at 0.01 µM read?
A: Its growth at 0.01 µM is 73%.

system: SNB-19; assay: Growth inhibition of human SNB-19 cells assessed as cell growth at 1 uM incubated for 48 hrs by sulforhodamine B assay relative to control; type: functional; conditions: read-out: Activity

Q: `CCc1cccc(C)c1NC(=O)c1sc2nc3c(cc2c1N)C(=O)CCC3` was tested. Which growth at 1 µM did it give?
A: Its growth at 1 µM is 47%.

system: COLO 205; assay: Growth inhibition of human COLO 205 cells assessed as cell growth at 1 uM incubated for 48 hrs by sulforhodamine B assay relative to control; type: functional; conditions: read-out: Activity; how it was run: as §1

Q: `CCc1cccc(C)c1NC(=O)c1sc2nc3c(cc2c1N)C(=O)CCC3` was tested. Which growth at 1 µM did it give?
A: Its growth at 1 µM is -19%.

system: OVCAR-3; assay: Growth inhibition of human OVCAR-3 cells assessed as cell growth at 0.1 uM incubated for 48 hrs by sulforhodamine B assay relative to control; type: functional; conditions: read-out: Activity

Q: `CCc1cccc(C)c1NC(=O)c1sc2nc3c(cc2c1N)C(=O)CCC3` was tested. Which growth at 0.1 µM did it give?
A: Its growth at 0.1 µM is 104%.

system: MDA-MB-468; assay: Growth inhibition of human MDA-MB-468 cells incubated for 48 hrs by sulforhodamine B assay; type: functional; conditions: not given
How it was run: (§2)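 NCI60 panel at the NCI Developmental Therapeutics Program. Only compounds active in the 10 µM screen went to dose-response testing. GI50, the concentration giving 50% of maximal inhibition of proliferation, and TGI, the concentration giving total growth inhibition, were derived from the dose-response curves.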

Q: For `CCc1cccc(C)c1NC(=O)c1sc2nc3c(cc2c1N)C(=O)CCC3`, which GI50 is on record?
A: The GI50 was 261 nM.

Q: And the TGI?
A: Its TGI is 60.6 µM.

same assay, conditions: read-out: LC50 (the source's name)

Q: `CCc1cccc(C)c1NC(=O)c1sc2nc3c(cc2c1N)C(=O)CCC3` was tested. Which CC50 did it give?
A: Its CC50 is over 100 µM.

system: DU-145; assay: Growth inhibition of human DU-145 cells incubated for 48 hrs by sulforhodamine B assay; type: functional; conditions: not given; how it was run: as §1

Q: For `CCc1cccc(C)c1NC(=O)c1sc2nc3c(cc2c1N)C(=O)CCC3`, which GI50 is on record?
A: Its GI50 is 454 nM.

Q: What about the TGI of the same compound?
A: Its TGI is over 100 µM.

same assay, conditions: read-out: LC50 (the source's name)

Q: With `CCc1cccc(C)c1NC(=O)c1sc2nc3c(cc2c1N)C(=O)CCC3` as the compound, how does the CC50 read?
A: Its CC50 is over 100 µM.

system: SK-MEL-28; assay: Growth inhibition of human SK-MEL-28 cells assessed as cell growth at 0.1 uM incubated for 48 hrs by sulforhodamine B assay relative to control; type: functional; conditions: read-out: Activity

Q: How did the growth at 0.1 µM turn out when `CCc1cccc(C)c1NC(=O)c1sc2nc3c(cc2c1N)C(=O)CCC3` was run?
A: The growth at 0.1 µM was 91%.

system: OVCAR-3; assay: Growth inhibition of human OVCAR-3 cells assessed as cell growth at 100 uM incubated for 48 hrs by sulforhodamine B assay relative to control; type: functional; conditions: read-out: Activity

Q: `CCc1cccc(C)c1NC(=O)c1sc2nc3c(cc2c1N)C(=O)CCC3` was tested. Which growth at 100 µM did it give?
A: The growth at 100 µM was -50%.

system: SNB-19; assay: Growth inhibition of human SNB-19 cells assessed as cell growth at 0.1 uM incubated for 48 hrs by sulforhodamine B assay relative to control; type: functional; conditions: read-out: Activity

Q: For `CCc1cccc(C)c1NC(=O)c1sc2nc3c(cc2c1N)C(=O)CCC3`, which growth at 0.1 µM is on record?
A: The growth at 0.1 µM was 91%.

system: HOP-62; assay: Growth inhibition of human HOP-62 cells assessed as cell growth at 100 uM incubated for 48 hrs by sulforhodamine B assay relative to control; type: functional; conditions: read-out: Activity

Q: With `CCc1cccc(C)c1NC(=O)c1sc2nc3c(cc2c1N)C(=O)CCC3` as the compound, how does the growth at 100 µM read?
A: Its growth at 100 µM is 28%.

system: SF-295; assay: Growth inhibition of human SF-295 cells assessed as cell growth at 0.1 uM incubated for 48 hrs by sulforhodamine B assay relative to control; type: functional; conditions: read-out: Activity

Q: How did the growth at 0.1 µM turn out when `CCc1cccc(C)c1NC(=O)c1sc2nc3c(cc2c1N)C(=O)CCC3` was run?
A: Its growth at 0.1 µM is 85%.

system: OVCAR-4; assay: Growth inhibition of human OVCAR-4 cells assessed as cell growth at 1 uM incubated for 48 hrs by sulforhodamine B assay relative to control; type: functional; conditions: read-out: Activity

Q: With `CCc1cccc(C)c1NC(=O)c1sc2nc3c(cc2c1N)C(=O)CCC3` as the compound, how does the growth at 1 µM read?
A: Its growth at 1 µM is 39%.

system: SK-MEL-5; assay: Growth inhibition of human SK-MEL-5 cells assessed as cell growth at 0.01 uM incubated for 48 hrs by sulforhodamine B assay relative to control; type: functional; conditions: read-out: Activity

Q: With `CCc1cccc(C)c1NC(=O)c1sc2nc3c(cc2c1N)C(=O)CCC3` as the compound, how does the growth at 0.01 µM read?
A: The growth at 0.01 µM was 92%.

system: NCI-H226; assay: Growth inhibition of human NCI-H226 cells assessed as cell growth at 0.1 uM incubated for 48 hrs by sulforhodamine B assay relative to control; type: functional; conditions: read-out: Activity

Q: With `CCc1cccc(C)c1NC(=O)c1sc2nc3c(cc2c1N)C(=O)CCC3` as the compound, how does the growth at 0.1 µM read?
A: Its growth at 0.1 µM is 94%.

system: HOP-92; assay: Growth inhibition of human HOP-92 cells assessed as cell growth at 1 uM incubated for 48 hrs by sulforhodamine B assay relative to control; type: functional; conditions: read-out: Activity

Q: For `CCc1cccc(C)c1NC(=O)c1sc2nc3c(cc2c1N)C(=O)CCC3`, which growth at 1 µM is on record?
A: The growth at 1 µM was 39%.

system: HCT-116; assay: Growth inhibition of human HCT-116 cells incubated for 48 hrs by sulforhodamine B assay; type: functional; conditions: not given; how it was run: as §2

Q: Which results are given for `CCc1cccc(C)c1NC(=O)c1sc2nc3c(cc2c1N)C(=O)CCC3`?
A: GI50: 471 nM; LC50 (concentration killing 50% of cells): > 100 µM; TGI: > 100 µM

system: MCF7; assay: Growth inhibition of human MCF7 cells assessed as cell growth at 1 uM incubated for 48 hrs by sulforhodamine B assay relative to control; type: functional; conditions: read-out: Activity

Q: With `CCc1cccc(C)c1NC(=O)c1sc2nc3c(cc2c1N)C(=O)CCC3` as the compound, how does the growth at 1 µM read?
A: The growth at 1 µM was 18%.

system: RPMI-8226; assay: Growth inhibition of human RPMI-8226 cells assessed as cell growth at 100 uM incubated for 48 hrs by sulforhodamine B assay relative to control; type: functional; conditions: read-out: Activity

Q: With `CCc1cccc(C)c1NC(=O)c1sc2nc3c(cc2c1N)C(=O)CCC3` as the compound, how does the growth at 100 µM read?
A: The growth at 100 µM was -39%.

system: ACHN; assay: Growth inhibition of human ACHN cells assessed as cell growth at 100 uM incubated for 48 hrs by sulforhodamine B assay relative to control; type: functional; conditions: read-out: Activity

Q: How did the growth at 100 µM turn out when `CCc1cccc(C)c1NC(=O)c1sc2nc3c(cc2c1N)C(=O)CCC3` was run?
A: The growth at 100 µM was 5%.
